Hits are enriched below; roughly 2% of the tested compounds scored in any of these assays.
Lipid droplet – hepatic lipid droplet formation modulation | AML12 mouse hepatocytes, oleate lipid droplets, BODIPY imaging | inhibition, % at 6.5 µM | 240,000 compounds, 0.4% hits;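 active means lipid droplet intensity inhibited by at least 50%, with more than 500 cells counted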
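Material – AML12 mouse liver cells · Also added – oleate loading, 100 µM · Compound dosing – 6.5 µM single-point dosing · Times – overnight treatment with compound plus oleate · Measured by – fluorescence imaging, 20x objective, two fields per well · Read-out – percent inhibition of filter-corrected integrated lipid droplet intensity per well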
TAG inh – reduces triacylglycerol accumulation in H9c2 cells; Nile Red lipid (TAG) fluorescence; cells loaded with 200 µM oleic acid; inhibition, % at 12.5 µM; 230,000 compounds, 0.66% hits;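 active means pattern-corrected inhibition of lipid staining of at least 50% with the nuclear-stain viability signal not falling by more than 50%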;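 further: 0% = DMSO wells and 100% = triacsin C control wells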
B2AR ag – agonists of human beta-2 adrenergic receptor inducing internalization | Am2.2-beta2AR cells, FAP receptor internalization, flow cytometry | AID 504454 | response, % (no concentration beside the values) | 340,000 compounds, 0.43% hits;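 active means response above a set limit, near 3 SD of response in nonfluorescent compounds, cut at about 42% in these data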
GRK2 inh – blocks RNA aptamer binding to human GRK2; inhibition of aptamer binding, % at 10 µM; 330,000 compounds, 0.59% hits; bead flow cytometry, FAM-aptamer displacement from GRK2; P25098;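 active means inhibition of aptamer binding above 40%, roughly 3 SD of noise, on plates passing a quality check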;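 further: median bead fluorescence of bound FAM aptamer so fluorescent compounds give negative values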
Target sequence (P25098 whole entry, looked up): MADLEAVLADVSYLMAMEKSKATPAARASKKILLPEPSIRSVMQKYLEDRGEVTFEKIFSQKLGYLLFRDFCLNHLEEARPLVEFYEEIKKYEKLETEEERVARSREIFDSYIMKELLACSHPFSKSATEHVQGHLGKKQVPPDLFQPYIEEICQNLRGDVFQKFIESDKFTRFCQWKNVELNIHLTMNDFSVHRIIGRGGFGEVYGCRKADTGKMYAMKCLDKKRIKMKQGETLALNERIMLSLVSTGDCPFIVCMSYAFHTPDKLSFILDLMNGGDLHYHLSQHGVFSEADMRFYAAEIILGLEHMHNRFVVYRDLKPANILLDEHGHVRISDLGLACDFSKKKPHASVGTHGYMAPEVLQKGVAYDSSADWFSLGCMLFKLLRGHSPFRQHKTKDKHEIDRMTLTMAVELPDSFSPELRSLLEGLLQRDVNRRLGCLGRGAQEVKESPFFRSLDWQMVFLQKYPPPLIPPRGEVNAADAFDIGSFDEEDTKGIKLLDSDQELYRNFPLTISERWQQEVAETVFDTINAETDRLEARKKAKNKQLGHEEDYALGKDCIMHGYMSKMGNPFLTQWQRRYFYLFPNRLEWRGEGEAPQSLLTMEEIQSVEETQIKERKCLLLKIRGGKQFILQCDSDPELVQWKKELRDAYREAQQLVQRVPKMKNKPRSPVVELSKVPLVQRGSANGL
NTR1 agonist – NTR1 (human) agonism. P30989. NTR1-U2OS beta-arrestin-GFP spot imaging, agonist mode. activation, % at 20 µM. 330,000 compounds, 0.17% hits. AID 493036;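 active means activation at or above 40% of the spot to cytoplasm intensity ratio, with at least 20 cells analyzed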;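 further: 0% = DMSO without peptide and 100% = 100 nM NTR1 peptide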
Arr AP2 block – human beta-arrestin and AP2 interaction inhibition. FITC-arrestin peptide / GST-AP2 beads, flow cytometry; AP2 beta2 appendage carries R879A mutation. inhibition, % at 10 µM. 340,000 compounds, 0.31% hits;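 active means inhibition above a set limit, near 3 SD of compounds lacking own fluorescence, cut at about 54% in these data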;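 further: plate controls were DMSO wells for no effect and 5 µM unlabelled arrestin peptide for full effect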
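System: GST-AP2 R879A glutathione beads | Also added: FITC-arrestin peptide, 50 nM | Times: 12 min plus 1 h, RT | Signal: Bead flow cytometry, FITC channel | Buffer or medium: PBS with 0.05% Tween 20 and 0.1% BSA | Read-out basis: Percent drop in bead-associated FITC signal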
GRK2 inh confirm – human GRK2 inhibition confirmation, cherry pick 1 | aptamer displacement, % at 10 µM | 2,000 compounds, 4% hits | bead-bound GRK2, FAM-aptamer displacement, flow cytometry | shares compounds with GRK2 inh;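 active means aptamer displacement above 40%, near three times the noise of non-fluorescent compounds, on plates passing quality checks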;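 further: negative values mostly reflect intrinsic compound fluorescence rather than true enhancement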
Aptamer quench 1 – fluorescent aptamer quenching in GRK2 counter-screen dose response. Fluorescent RNA aptamer beads, flow cytometry; hits give high values. 110 tested, under 10 active. fluorescence change (kMESF span), kMESF (concentration not given with the values). shares compounds with GRK2 inh;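 active means compounds whose bead fluorescence drops by more than 37 kMESF across the dose range, marking them as dye quenchers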
Aptamer quench SP – counter-screen for GRK2 aptamer inhibitors: fluorescent aptamer quenchers. shares compounds with GRK2 inh. Carboxyfluorescein RNA aptamer on beads, flow cytometry quenching; hits give low values. fluorescence response (% of DMSO), % at 10 µM. 2,000 tested, under 10 active. AID 504580;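 active means compounds that quench the bead-bound fluorescent RNA probe, cutting fluorescence to under half of the solvent control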;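 further: counterscreen run without GRK2 so only probe quenching by compound is measured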
GRK2 confirm 2 – human GRK2 inhibition confirmation, cherry pick 2 | 360 tested, under 10 active | bead-bound GRK2, FAM-aptamer displacement, flow cytometry | AID 504782 | inhibition of aptamer binding, % at 10 µM | shares compounds with GRK2 inh;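 active means inhibition of aptamer binding above 40%, about triple the noise seen with nonglowing compounds, on plates passing quality control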;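 further: negative values mostly come from compounds that fluoresce themselves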
FAM quench CP2 – counter-screen for GRK2 binding hits: quenchers of fluorescent RNA aptamer | 360 tested, under 10 active | carboxyfluorescein RNA aptamer beads, flow cytometry quenching; hits give low values | fluorescence response vs DMSO, % at 10 µM | shares compounds with GRK2 inh;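 active means response vs DMSO under 50%, meaning signal dropped by over half, treated as fluorescence quencher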;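 further: labelled aptamer on streptavidin beads without GRK2 as a quench counter-screen; 100% = bead fluorescence of DMSO wells and lower means quenching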
The depositor's hits bear a star; nt = no result shown.

SMILES	Lipid droplet	TAG inh	B2AR ag	GRK2 inh	NTR1 agonist	Arr AP2 block	GRK2 inh confirm	Aptamer quench SP	others
CCCC(C)c1nnc(NC(=O)CCS(=O)(=O)c2ccccc2)s1 (configuration not stated)	1	nt	-8	17	1	-2	13	98
O=C(NCc1n[nH]c(=S)n1-c1cccc(C(F)(F)F)c1)c1ccc(S(=O)(=O)N2CCCCC2)cc1	-2	nt	3	24	1	-5	nt	nt
CSc1ccc(Cl)c(C(=O)N2CCN(c3ncccn3)CC2)c1	nt	8	-5	43*	0	29	nt	nt	GRK2 confirm 2=9;FAM quench CP2=101
Cc1ccc(CNC(=O)c2ccc(N3CCc4ccccc43)c([N+](=O)[O-])c2)cc1	-5	nt	15	3	1	-9	0	98
Cc1cc(=O)[nH]n(CCO)c1=O	-21	-14	0	0	4	-8	nt	nt
O=C(NCC1OCCc2ccccc21)c1ccc(NC(=O)c2ccccc2Cl)cc1 (configuration not stated)	24	nt	-4	47*	1	8	nt	nt	GRK2 confirm 2=-3;FAM quench CP2=101
CCOCCCNC(=O)CS(=O)(=O)Cc1nc(-c2cccc(OC)c2)oc1C	2	nt	5	56*	1	13	2	100
Cc1ccccc1C(=O)N1CCC(C(=O)N(C)CC(=O)Nc2cccc(F)c2)CC1	-8	-13	-4	51*	0	-5	nt	nt	GRK2 confirm 2=18;FAM quench CP2=102
O=C(NCc1ccccc1Cl)c1cccc(NC(=O)c2ccccc2)c1	18	nt	8	0	0	5	2	122
CC(=O)c1ccc(NC(=O)CCCN2C(=O)C(c3ccccc3)Oc3cccnc32)cc1 (configuration not stated)	-17	nt	3	0	1	-4	nt	nt
CNC(=O)COC(=O)c1ccccc1C(=O)c1ccc(Cl)c([N+](=O)[O-])c1	0	18	16	nt	nt	10	nt	nt
CC(=O)COC(=O)c1cccc(N2C(=O)C3C4C=CC(C4)C3C2=O)c1 (configuration not stated)	-8	-7	9	80*	4	11	2	104
COCCCNCCCCOc1ccc(Br)cc1Cl	-20	nt	18	41*	0	-3	nt	nt	GRK2 confirm 2=14;FAM quench CP2=99
O=C(Nc1cccnc1Oc1ccc(Cl)cc1)c1cccc2ccccc12	-1	-19	8	0	4	11	nt	nt
CC(C)(C)n1nnnc1C(c1cccnc1)N1CCN(c2cccc(C(F)(F)F)c2)CC1 (configuration not stated)	-6	-22	-3	2	1	-9	nt	nt
Cn1cc(S(=O)(=O)N2CCOCC2)cc1C(=O)NCc1ccccc1Cl	0	5	-7	0	8	-9	2	99
c1ccc(OCc2nnnn2-c2ccccc2)cc1	-17	2	-3	1	1	3	nt	nt
CCOc1ccccc1NC(=O)COC(=O)c1ccc2ccccc2n1	nt	12	4	0	5	-1	nt	nt
COc1ccc(S(=O)(=O)N2CCC3(CC2)OCCN3S(=O)(=O)c2ccc(C)cc2)cc1OC	nt	-8	0	3	2	-19	nt	nt
CCCCCC(=O)Nc1cccc(C2=NOC3(C2)C[C@@H](C(N)=O)N(C(=O)c2ccc(OC)cc2)C3)c1 (some centres not stated)	4	3	5	65*	-4	5	13	102	Aptamer quench 1=-125
CC(Oc1ccccc1Cl)C(=O)N1CCOCC1 (configuration not stated)	-5	nt	6	43*	-3	7	nt	nt	GRK2 confirm 2=3;FAM quench CP2=100
CSc1ccccc1C(=O)Nc1cccc(C)c1	12	nt	2	97*	-2	-3	0	94
COc1ccc(CCNC(=O)CCOc2ccc(C(C)(C)C)cc2)cc1OC	-20	17	2	3	2	-1	nt	nt
CN(C)CCNc1c2c(nc3ccccc13)CCC2	-18	10	13	0	2	6	nt	nt	GRK2 confirm 2=4;FAM quench CP2=100
CCCNC(=O)C1(C)CCCN(C(=O)c2cc(F)ccc2C)C1 (configuration not stated)	nt	10	nt	nt	nt	nt	nt	nt
SMILES	Lipid droplet	TAG inh	B2AR ag	GRK2 inh	NTR1 agonist	Arr AP2 block	GRK2 inh confirm	Aptamer quench SP	others
Cc1onc(-c2ccccc2)c1C(=O)n1cc(Br)cn1	-6	-13	-16	69*	1	17	0	97
O=C(CNc1cccc(F)c1)N1CCc2ccccc2C1	nt	nt	-2	51*	0	6	nt	nt	GRK2 confirm 2=25;FAM quench CP2=102
Cc1cc(=O)oc2cc(OCC(=O)N/N=C/c3cc([N+](=O)[O-])ccc3O)ccc12	-6	nt	0	75*	nt	5	-2	99
CN(C)c1ccc(CNC(=O)CCS(=O)(=O)c2ccc3c(c2)n(C)c(=O)c(=O)n3C)cc1	0	-8	-11	60*	-2	-2	19	98	GRK2 confirm 2=32;FAM quench CP2=101
CCN(CC)CCCNC(=O)c1cn(CC)c2ccc(S(=O)(=O)N(C)C3CCCCC3)cc2c1=O	16	nt	8	0	0	25	nt	nt
CCCOc1ccccc1C(=O)N(Cc1ccco1)C1CCS(=O)(=O)C1 (configuration not stated)	nt	-12	3	0	-1	1	nt	nt
O=C(CCN1CCN(C(=O)c2ccccc2)CC1)c1ccc(Br)cc1	-21	nt	7	3	0	-2	nt	nt
Cn1c(=S)n(CCC(=O)O)c2ccccc21	5	0	-2	15	0	-1	-1	98
Cc1ccc(-c2cc(C(=O)N(C)CC(=O)Nc3ccccc3Br)c3ccccc3n2)o1	nt	-2	23	0	0	8	nt	nt
O=C(O)CSc1c2c(nc3cc(C(=O)Nc4ccc(F)c(Cl)c4)ccc13)CCCC2	0	nt	2	3	3	8	nt	nt
Cn1c(NCc2ccccc2O)nc2ccccc21	nt	12	0	45*	-3	6	1	99
CC(C)CNC(=S)N1CCN(c2nc3ccccc3s2)CC1	-11	2	-23	42*	2	20	0	98
Cc1cc(S(=O)(=O)N2CCCCC2CCNC(=O)C(=O)NCc2cccnc2)ccc1F (configuration not stated)	nt	3	-2	100*	0	4	1	104

Screening results: PubChem BioAssay, several laboratories
